Here are results for two compounds from ChEMBL document CHEMBL1146024, “Synthesis and structure-activity relationships of truncated bisubstrate inhibitors of aminoglycoside 6'-N-acetyltransferases” (J Med Chem, 2006).

For this test, the system named is Enterococcus faecium. The test can be described thus: Inhibition of Enterococcus faecium C238 growth in presence of kanamycin A. The format is functional, organism-based. Summed up: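 Two-dimensional checkerboard MIC assay per NCCLS, in duplicate, in brain heart infusion medium. Test compound in 2-fold dilutions from 8 to 512 µg/mL against kanamycin A at 100-600 µg/mL. Grown at 37 °C for 16 h; growth read at OD625, averaged, normalized to sterility controls and expressed as percent of positive growth controls.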

SMILES strings stand for the structures. The source made the active and inactive calls. The calls are words filed in the database; no cut-off is given here.

With `CC(C)(COC(=O)CC(=O)O)[C@@H](O)C(=O)NCCC(=O)NCCSCC(=O)NC[C@H]1O[C@H](O[C@H]2[C@H](O)[C@@H](O)[C@H](N)C[C@@H]2N)[C@H](N)[C@@H](O)[C@@H]1O`, the outcome was inactive. The same measure for `CC(=O)CC(=O)OCC(C)(C)[C@@H](O)C(=O)NCCC(=O)NCCSCC(=O)NC[C@H]1O[C@H](O[C@H]2[C@H](O)[C@@H](O)[C@H](N)C[C@@H]2N)[C@H](N)[C@@H](O)[C@@H]1O`: “Active”.
